Experimental data as given in ChEMBL document CHEMBL4428066, “Small Molecule Reversible Inhibitors of Bruton's Tyrosine Kinase (BTK): Structure-Activity Relationships Leading to the Identification of 7-(2-Hydroxypropan-2-yl)-4-[2-methyl-3-(4-oxo-3,4-dihydroquinazolin-3-yl)phenyl]-9H-carbazole-1-carboxamide (BMS-935177)” (J Med Chem, 2016).
pIC50: −log10 of the molar value. Converted amounts (≈) assume the structure as drawn. The source made the active and inactive calls. No cut-off for these calls is given here.

Legend:
[1] = target: Tyrosine-protein kinase JAK2 (Homo sapiens, UniProt O60674); assay: Inhibition of partial length human JAK2 expressed in bacterial system
[2] = Cmax in Balb/C mouse at 10 mg/kg, po; type: ADME, organism-based; set-up: dose 10 mg/kg, route oral; conditions: in vivo
Procedure, shortened: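 Male Balb/C mice dosed orally once at 10 mg/kg in PEG300/TPGS/ethanol (90/5/5 v/v/v).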

[3] = target: Tyrosine-protein kinase ITK/TSK (Homo sapiens, UniProt Q08881); assay: Inhibition of partial length human ITK expressed in bacterial system
[4] = target: Tyrosine-protein kinase TXK (Homo sapiens, UniProt P42681); assay: Inhibition of partial length human TXK expressed in bacterial system
[5] = target: High affinity nerve growth factor receptor (Homo sapiens, UniProt P04629); assay: Inhibition of partial length human TRKA expressed in mammalian system
Mus musculus [6] = assay: Antiarthritic activity in DBA/1 mouse model of collagen-induced arthritis inflammation assessed as inhibition of inflammation dosed daily and orally beginning on day of primary immunization by H and E staining based microscopy; type: functional, organism-based
[7] = target: Receptor tyrosine-protein kinase erbB-4 (Homo sapiens, UniProt Q15303); assay: Inhibition of partial length human HER4 expressed in bacterial system
[8] = target: BDNF/NT-3 growth factors receptor (Homo sapiens, UniProt Q16620); assay: Inhibition of partial length human TRKB expressed in mammalian system
[9] = target: Tyrosine-protein kinase BTK (Mus musculus, UniProt P35991); assay: Inhibition of BTK in mouse whole blood assessed as suppression of BCR/anti-IgM stimulated CD69 surface expression on B cells after 18 hrs by FACS analysis; type: tissue-based
Procedure, shortened: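 Mouse whole blood stimulated through the BCR; CD69 on the B-cell surface read by FACS with gating on B cells. IC50 reported as mean ± standard deviation of three determinations.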

[10] = Protein binding in human serum; type: ADME, cell-free; conditions: read-out: PB (converted)
Cytochrome P450 1A2 = Cytochrome P450 1A2 (Homo sapiens, UniProt P05177); assay: Inhibition of human liver microsomes CYP1A2 after 30 mins in presence of NADPH; type: ADME
Cytochrome P450 2B6 = Cytochrome P450 2B6 (Homo sapiens, UniProt P20813); assay: Inhibition of human liver microsomes CYP2B6 after 30 mins in presence of NADPH; type: ADME
Cytochrome P450 3A4 = Cytochrome P450 3A4 (Homo sapiens, UniProt P08684); assay: Inhibition of human liver microsomes CYP3A4 after 30 mins in presence of NADPH; type: ADME
Cytochrome P450 2C9 = Cytochrome P450 2C9 (Homo sapiens, UniProt P11712); assay: Inhibition of human liver microsomes CYP2C9 after 30 mins in presence of NADPH; type: ADME
Cytochrome P450 2C8 = Cytochrome P450 2C8 (Homo sapiens, UniProt P10632); assay: Inhibition of human liver microsomes CYP2C8 after 30 mins in presence of NADPH; type: ADME
[11] = Solubility of the compound in fed state simulated intestinal fluid; type: physicochemical
[12] = Permeability of the compound at pH 5.5 by PAMPA; type: ADME; conditions: read-out: permeability
Mus musculus [13] = assay: Decrease in anti-KLH IgM titers in chronic Balb/C mouse KLH antibody response model at 5 to 45 mg/kg, po qd administered through oral gavage after 14 days by ELISA; type: functional, organism-based
Procedure, shortened: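 Chronic KLH challenge model in mice with compound given by mouth. Anti-KLH IgM appears in the first week after challenge. Switching to IgG anti-KLH is evident by day 14.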

Mus musculus [14] = assay: Antiarthritic activity in DBA/1 mouse model of collagen-induced arthritis inflammation assessed reduction in disease severity dosed daily and orally beginning on day of primary immunization; type: functional, organism-based
Mus musculus [15] = assay: Time required for plasma concentration to reach above in vitro BCR/IgM/IgG-stimulated CD69 expression mouse whole blood IC50 in DBA/1 mouse CIA model at 20 mg/kg administered daily through oral gavage starting on day of primary immunization; type: ADME, organism-based; conditions: in vivo
Mus musculus [16] = assay: Antiarthritic activity in DBA/1 mouse model of collagen-induced arthritis inflammation assessed as inhibition of bone resorption end points dosed daily and orally beginning on day of primary immunization by micro-CT analysis; type: functional, organism-based
Mus musculus [17] = assay: Antiarthritic activity in DBA/1 mouse model of collagen-induced arthritis inflammation assessed as protection against pitting dosed daily and orally beginning on day of primary immunization by microcomputed tomography imaging analysis; type: functional, organism-based
Mus musculus [18] = assay: Antiarthritic activity in DBA/1 mouse model of collagen-induced arthritis inflammation assessed as protection against bone mass loss dosed daily and orally beginning on day of primary immunization by microcomputed tomography imaging analysis; type: functional, organism-based
Mus musculus [19] = assay: Antiarthritic activity in DBA/1 mouse model of collagen-induced arthritis inflammation assessed as protection against woven porous bones dosed daily and orally beginning on day of primary immunization by microcomputed tomography imaging analysis; type: functional, organism-based
Mus musculus [20] = assay: Antiarthritic activity in DBA/1 mouse model of collagen-induced arthritis inflammation assessed as presence of presence of recognizable small individual bones at foot and ankle at 20 mg/kg, po dosed daily beginning on day of primary immunization by microcomputed tomography imaging analysis; type: functional, organism-based
Mus musculus [21] = assay: Antiarthritic activity in DBA/1 mouse model of collagen-induced arthritis inflammation assessed as reduction of disease severity at 30 mg/kg, qd administered through oral gavage dosed after day 21 booster immunization; type: functional, organism-based
[22] = Cmax in mouse plasma at 5 mg/kg, administered through oral gavage after 0.25 to 24 hrs by LC/MS/MS analysis; type: ADME, organism-based; set-up: dose 5 mg/kg, route oral
[23] = Tmax in mouse plasma at 5 mg/kg, administered through oral gavage after 0.25 to 24 hrs by LC/MS/MS analysis; type: ADME, organism-based
[24] = AUC in mouse plasma at 5 mg/kg, administered through oral gavage after 0.25 to 24 hrs by LC/MS/MS analysis; type: ADME, organism-based; set-up: time 0.25-24 hr, dose 5 mg/kg, route oral
[25] = Half life in mouse plasma at 2 mg/kg, iv through bolus administration after 0.05 to 24 hrs by LC/MS/MS analysis; type: ADME, organism-based
[26] = Tmax in Sprague-Dawley rat plasma at 5 mg/kg, administered through oral gavage by LC/MS/MS analysis; type: ADME, organism-based
[27] = AUC in Sprague-Dawley rat plasma at 5 mg/kg, administered through oral gavage by LC/MS/MS analysis; type: ADME, organism-based
[28] = Half life in Sprague-Dawley rat plasma at 2 mg/kg, iv through bolus administration by LC/MS/MS analysis; type: ADME, organism-based
[29] = Volume of distribution in steady state in Sprague-Dawley rat at 2 mg/kg, iv through bolus administration by LC/MS/MS analysis; type: ADME, organism-based; conditions: in vivo, read-out: Vdss
[30] = AUC in Beagle dog plasma at 2 mg/kg, administered through oral gavage after 0.25 to 48 hrs by LC/MS/MS analysis; type: ADME, organism-based, Canis lupus familiaris; set-up: time 0.25-48 hr, dose 2 mg/kg, route oral
[31] = Plasma clearance in Beagle dog at 2 mg/kg, iv through bolus administration after 0.167 to 48 hrs by LC/MS/MS analysis; type: ADME, organism-based, Canis lupus familiaris
[32] = Oral bioavailability in cynomolgus monkey at 2 mg/kg after 0.25 to 48 hrs by LC/MS/MS analysis; type: ADME, organism-based, Macaca fascicularis; conditions: in vivo

Sequence of Cytochrome P450 2C9 (P11712 whole entry): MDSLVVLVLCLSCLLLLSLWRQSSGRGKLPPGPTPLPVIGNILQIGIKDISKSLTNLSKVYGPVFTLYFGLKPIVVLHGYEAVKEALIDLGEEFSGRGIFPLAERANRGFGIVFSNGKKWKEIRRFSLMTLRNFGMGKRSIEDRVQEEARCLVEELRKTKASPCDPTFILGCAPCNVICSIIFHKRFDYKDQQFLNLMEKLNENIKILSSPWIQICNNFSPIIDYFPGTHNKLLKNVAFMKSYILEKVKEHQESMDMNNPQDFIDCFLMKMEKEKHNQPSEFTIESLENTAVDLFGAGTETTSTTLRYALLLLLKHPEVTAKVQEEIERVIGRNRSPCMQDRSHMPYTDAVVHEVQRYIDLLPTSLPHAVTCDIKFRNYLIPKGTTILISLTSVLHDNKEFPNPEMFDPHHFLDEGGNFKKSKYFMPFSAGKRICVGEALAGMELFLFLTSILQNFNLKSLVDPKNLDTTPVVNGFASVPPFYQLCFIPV
Sequence of High affinity nerve growth factor receptor (P04629 whole entry): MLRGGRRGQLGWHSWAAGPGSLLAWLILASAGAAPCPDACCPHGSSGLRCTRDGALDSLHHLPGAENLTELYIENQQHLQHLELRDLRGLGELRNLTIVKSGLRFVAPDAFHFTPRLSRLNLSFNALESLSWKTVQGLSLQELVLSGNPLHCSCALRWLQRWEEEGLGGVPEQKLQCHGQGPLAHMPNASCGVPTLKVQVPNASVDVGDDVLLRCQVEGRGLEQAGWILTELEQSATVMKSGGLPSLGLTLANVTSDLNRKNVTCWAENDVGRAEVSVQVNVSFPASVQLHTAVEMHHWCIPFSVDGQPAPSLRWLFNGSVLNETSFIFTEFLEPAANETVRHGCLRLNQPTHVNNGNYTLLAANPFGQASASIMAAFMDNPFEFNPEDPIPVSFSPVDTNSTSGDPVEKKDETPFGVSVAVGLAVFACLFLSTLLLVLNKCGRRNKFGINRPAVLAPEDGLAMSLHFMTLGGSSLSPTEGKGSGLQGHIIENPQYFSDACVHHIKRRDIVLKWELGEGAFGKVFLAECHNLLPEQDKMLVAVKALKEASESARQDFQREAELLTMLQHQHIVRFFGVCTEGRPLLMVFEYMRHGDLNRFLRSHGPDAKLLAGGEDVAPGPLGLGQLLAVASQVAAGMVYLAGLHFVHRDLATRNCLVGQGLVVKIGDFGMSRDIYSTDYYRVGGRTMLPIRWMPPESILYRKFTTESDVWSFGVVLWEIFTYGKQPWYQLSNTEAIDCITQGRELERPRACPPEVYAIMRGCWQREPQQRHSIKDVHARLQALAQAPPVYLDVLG
Sequence of Tyrosine-protein kinase TXK (P42681 whole entry): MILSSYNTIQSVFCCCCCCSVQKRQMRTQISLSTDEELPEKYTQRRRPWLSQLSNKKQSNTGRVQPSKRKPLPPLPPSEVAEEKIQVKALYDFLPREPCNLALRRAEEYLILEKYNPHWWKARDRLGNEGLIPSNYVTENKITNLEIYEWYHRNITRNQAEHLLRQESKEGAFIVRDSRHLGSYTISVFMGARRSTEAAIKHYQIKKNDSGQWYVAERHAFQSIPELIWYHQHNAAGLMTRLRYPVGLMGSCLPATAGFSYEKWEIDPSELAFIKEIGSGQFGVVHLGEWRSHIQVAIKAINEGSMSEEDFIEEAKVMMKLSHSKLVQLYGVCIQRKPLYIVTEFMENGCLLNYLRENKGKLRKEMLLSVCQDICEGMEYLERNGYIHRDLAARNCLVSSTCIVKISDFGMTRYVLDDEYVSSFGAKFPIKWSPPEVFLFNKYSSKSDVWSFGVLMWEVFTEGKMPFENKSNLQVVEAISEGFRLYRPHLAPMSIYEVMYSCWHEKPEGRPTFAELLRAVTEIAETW
Sequence of Cytochrome P450 2C8 (P10632 whole entry): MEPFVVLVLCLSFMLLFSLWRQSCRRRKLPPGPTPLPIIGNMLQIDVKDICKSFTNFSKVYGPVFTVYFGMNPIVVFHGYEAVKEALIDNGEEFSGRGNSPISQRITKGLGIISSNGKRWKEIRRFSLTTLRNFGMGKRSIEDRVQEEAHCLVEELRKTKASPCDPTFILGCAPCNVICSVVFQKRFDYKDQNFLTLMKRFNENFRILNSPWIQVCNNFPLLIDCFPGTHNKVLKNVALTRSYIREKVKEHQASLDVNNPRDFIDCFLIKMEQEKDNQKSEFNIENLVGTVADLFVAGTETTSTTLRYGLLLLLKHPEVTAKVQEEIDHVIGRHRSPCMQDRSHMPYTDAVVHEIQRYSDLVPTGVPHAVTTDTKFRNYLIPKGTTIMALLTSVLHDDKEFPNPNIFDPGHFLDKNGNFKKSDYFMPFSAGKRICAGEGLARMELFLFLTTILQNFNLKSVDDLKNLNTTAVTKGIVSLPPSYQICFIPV
Sequence of Receptor tyrosine-protein kinase erbB-4 (Q15303 whole entry): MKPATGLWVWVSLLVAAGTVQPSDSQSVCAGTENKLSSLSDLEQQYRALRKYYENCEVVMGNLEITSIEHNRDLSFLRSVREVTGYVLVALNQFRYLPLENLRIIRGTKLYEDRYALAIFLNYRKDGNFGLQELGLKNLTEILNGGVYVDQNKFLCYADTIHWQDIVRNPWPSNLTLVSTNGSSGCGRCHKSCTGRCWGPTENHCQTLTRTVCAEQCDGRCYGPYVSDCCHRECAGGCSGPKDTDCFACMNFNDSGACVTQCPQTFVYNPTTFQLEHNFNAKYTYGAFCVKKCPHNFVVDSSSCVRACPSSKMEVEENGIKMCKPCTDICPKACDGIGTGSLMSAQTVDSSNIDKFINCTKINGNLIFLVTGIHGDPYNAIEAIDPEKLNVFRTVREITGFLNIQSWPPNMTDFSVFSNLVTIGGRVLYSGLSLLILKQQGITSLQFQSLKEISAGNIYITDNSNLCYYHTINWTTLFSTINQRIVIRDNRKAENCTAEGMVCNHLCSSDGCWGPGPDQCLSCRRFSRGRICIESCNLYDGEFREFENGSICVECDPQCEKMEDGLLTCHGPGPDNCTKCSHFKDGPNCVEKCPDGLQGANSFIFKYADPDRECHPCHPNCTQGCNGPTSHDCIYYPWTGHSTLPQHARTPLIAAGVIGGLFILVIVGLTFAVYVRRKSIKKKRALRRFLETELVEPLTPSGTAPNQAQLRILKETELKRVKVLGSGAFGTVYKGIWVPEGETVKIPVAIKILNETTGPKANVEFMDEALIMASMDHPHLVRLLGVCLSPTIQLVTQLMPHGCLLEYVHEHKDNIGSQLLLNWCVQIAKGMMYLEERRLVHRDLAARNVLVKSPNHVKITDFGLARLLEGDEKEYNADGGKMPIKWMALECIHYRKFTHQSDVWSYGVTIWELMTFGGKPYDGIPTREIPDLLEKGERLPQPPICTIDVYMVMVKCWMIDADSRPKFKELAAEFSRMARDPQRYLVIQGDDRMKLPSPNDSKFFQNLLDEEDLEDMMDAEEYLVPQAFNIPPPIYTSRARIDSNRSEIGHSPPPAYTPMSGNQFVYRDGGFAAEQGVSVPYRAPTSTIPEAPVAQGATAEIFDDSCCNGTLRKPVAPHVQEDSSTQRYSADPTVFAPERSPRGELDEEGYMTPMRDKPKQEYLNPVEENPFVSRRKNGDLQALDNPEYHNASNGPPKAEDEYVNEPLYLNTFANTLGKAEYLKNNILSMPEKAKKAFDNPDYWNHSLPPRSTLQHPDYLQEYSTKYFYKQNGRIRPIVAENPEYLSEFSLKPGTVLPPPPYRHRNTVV
Sequence of Tyrosine-protein kinase JAK2 (O60674 whole entry): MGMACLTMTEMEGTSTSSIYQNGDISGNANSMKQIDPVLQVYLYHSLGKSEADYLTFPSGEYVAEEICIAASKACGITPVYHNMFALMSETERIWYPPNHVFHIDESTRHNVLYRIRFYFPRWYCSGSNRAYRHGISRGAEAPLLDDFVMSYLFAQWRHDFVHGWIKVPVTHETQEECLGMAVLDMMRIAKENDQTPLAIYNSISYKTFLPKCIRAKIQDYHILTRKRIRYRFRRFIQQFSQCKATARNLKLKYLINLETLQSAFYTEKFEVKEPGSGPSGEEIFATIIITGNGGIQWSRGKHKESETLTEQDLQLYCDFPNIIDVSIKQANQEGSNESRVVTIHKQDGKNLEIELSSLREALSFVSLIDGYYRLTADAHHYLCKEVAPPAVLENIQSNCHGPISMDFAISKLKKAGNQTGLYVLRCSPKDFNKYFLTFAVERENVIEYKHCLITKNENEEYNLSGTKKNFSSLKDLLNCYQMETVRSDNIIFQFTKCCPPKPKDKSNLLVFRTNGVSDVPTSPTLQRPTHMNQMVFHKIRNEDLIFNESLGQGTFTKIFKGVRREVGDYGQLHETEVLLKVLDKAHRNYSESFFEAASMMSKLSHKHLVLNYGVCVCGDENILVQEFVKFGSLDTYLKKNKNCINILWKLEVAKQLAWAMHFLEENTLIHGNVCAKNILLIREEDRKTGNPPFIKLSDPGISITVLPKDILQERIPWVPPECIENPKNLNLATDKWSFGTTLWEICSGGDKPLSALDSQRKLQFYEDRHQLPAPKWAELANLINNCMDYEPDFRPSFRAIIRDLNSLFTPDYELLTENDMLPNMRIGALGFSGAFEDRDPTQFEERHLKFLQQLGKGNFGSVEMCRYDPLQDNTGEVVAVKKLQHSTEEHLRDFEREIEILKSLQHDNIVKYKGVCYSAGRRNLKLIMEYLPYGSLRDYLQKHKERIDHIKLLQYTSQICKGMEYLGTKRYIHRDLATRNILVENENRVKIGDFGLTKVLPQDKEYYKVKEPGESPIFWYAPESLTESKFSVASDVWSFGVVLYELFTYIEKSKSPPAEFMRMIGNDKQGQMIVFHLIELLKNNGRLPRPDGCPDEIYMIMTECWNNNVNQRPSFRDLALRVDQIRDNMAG

Cc1c(-c2ccc(C(N)=O)c3[nH]c4cc(C(C)(C)O)ccc4c23)cccc1-n1cnc2ccccc2c1=O
pIC50 [1]: 6.43 | Cmax [2]: 8.96 µM | pIC50 [3]: 7.02 | pIC50 [4]: 6.74 | pIC50 [5]: 7.52 | Activity (Mus musculus [6]): Active | pIC50 [7]: 7.30 | pIC50 [8]: 7.00 | pIC50 [9]: 5.69 | fraction unbound [10]: 0.006 | pIC50 (Cytochrome P450 1A2): < 4.40 | pIC50 (Cytochrome P450 2B6): < 4.40 | pIC50 (Cytochrome P450 3A4): < 4.40 | pIC50 (Cytochrome P450 2C9): < 5.10 | pIC50 (Cytochrome P450 2C8): < 5.10 | solubility [11]: 60 µg/mL (≈ 119 µM) | Papp [12]: 87.6 ×10⁻⁶ cm/s | Activity (Mus musculus [13]): Active | Activity (Mus musculus [14]): Dose-dependent effect | Time (Mus musculus [15]): 20 h | Activity (Mus musculus [16]): Active | Activity (Mus musculus [17]): Dose-dependent effect | Activity (Mus musculus [18]): Dose-dependent effect | Activity (Mus musculus [19]): Dose-dependent effect | Activity (Mus musculus [20]): Active | Activity (Mus musculus [21]): Active | Cmax [22]: 3.8 µM | Tmax [23]: 3 h | AUC [24]: 30.8 µM·h | half-life [25]: 4 h | Tmax [26]: 5 h | AUC [27]: 21.2 µM·h | half-life [28]: 5.1 h | Vd [29]: 2.6 L/kg | AUC [30]: 14.2 µM·h | clearance [31]: 3.7 mL/min/kg | bioavailability [32]: 100%
